# ChEMBL document CHEMBL4725242, “Discovery of GS-9688 (Selgantolimod) as a Potent and Selective Oral Toll-Like Receptor 8 Agonist for the Treatment of Chronic Hepatitis B” (J Med Chem, 2020)
# Activity calls are given as the source filed them.
# What was measured:
# [1] = Dissociation constant, pKa of the compound; format: physicochemical
# [2] = Cytotoxicity against human MT4 cells assessed as reduction in cell viability measured after 4 to 5 days by celltiter-glo assay; format: cell-based; conditions: time 4-5 day
# [3] = Immunomodulatory activity in human primary hepatocytes infected with HBV assessed as stimulation of CD8+T cell response to virus by measuring decrease in HBV DNA production treated with media from PBMC stimulated with 10 nM compound for 10 days relative to control; format: functional; design: scale not given: the % may be the effect or the level left; conditions: time 10 day
# [4] = Clearance in cynomolgus monkey hepatic microsomes at 2 uM measured up to 60 mins in presence of NADPH generating system by LC-MS/MS analysis; format: ADME, Macaca fascicularis, Microsome; conditions: liver microsomes
# [5] = Clearance in human hepatic microsomes at 2 uM measured up to 60 mins in presence of NADPH generating system by LC-MS/MS analysis; format: ADME, Microsome; conditions: liver microsomes
# [6] = Drug metabolism in human hepatocytes assessed as core oxidation; format: ADME, cell-based, Hepatocyte
# [7] = Drug metabolism in human hepatocytes assessed as oxidation of lipophilic chain; format: ADME, cell-based, Hepatocyte
# [8] = Volume of distribution at steady state in Sprague-Dawley rat at 1 mg/kg, iv administered as 30 mins infusion by HPLC-MS analysis; format: ADME, organism-based; conditions: in vivo, read-out: Vdss
# Procedure, shortened: (§1)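 30-min intravenous infusion: Sprague Dawley rats 1 mg/kg, beagle dogs 0.25 mg/kg, cynomolgus monkeys 0.1 mg/kg; n = 3 per species, reported as mean ± SD.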
# [9] = AUC (infinity) in Sprague-Dawley rat at 5 mg/kg, po administered via gavage by HPLC-MS analysis; format: ADME, organism-based; design: time infinity, route oral, dose 5 mg/kg; conditions: in vivo
# Procedure, shortened: (§2)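 Oral dosing in 2% ethanol/40% PEG 300/58% 0.01N HCl: Sprague Dawley rats 5 mg/kg, beagle dogs 0.5 mg/kg, cynomolgus monkeys 3 mg/kg.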
# [10] = Oral bioavailability in Sprague-Dawley rat at 5 mg/kg administered via gavage by HPLC-MS analysis; format: ADME, organism-based; conditions: in vivo; procedure, shortened: as §2
# [11] = Clearance in Beagle dog at 0.25 mg/kg, iv administered as 30 mins infusion by HPLC-MS analysis; format: ADME, organism-based, Canis lupus familiaris; conditions: in vivo; procedure, shortened: as §1
# [12] = Volume of distribution at steady state in Beagle dog at 0.25 mg/kg, iv administered as 30 mins infusion by HPLC-MS analysis; format: ADME, organism-based, Canis lupus familiaris; conditions: in vivo, read-out: Vdss; procedure, shortened: as §1
# [13] = AUC (infinity) in Beagle dog at 0.5 mg/kg, po administered via gavage by HPLC-MS analysis; format: ADME, organism-based, Canis lupus familiaris; design: route oral, time infinity, dose 0.5 mg/kg; conditions: in vivo; procedure, shortened: as §2
# [14] = Volume of distribution at steady state in cynomolgus monkey at 0.1 mg/kg, iv administered as 30 mins infusion by HPLC-MS analysis; format: ADME, organism-based, Macaca fascicularis; conditions: in vivo, read-out: Vdss; procedure, shortened: as §1
# [15] = Half life in cynomolgus monkey at 0.1 mg/kg, iv administered as 30 mins infusion by HPLC-MS analysis; format: ADME, organism-based, Macaca fascicularis; conditions: in vivo; procedure, shortened: as §1
# [16] = AUC (infinity) in cynomolgus monkey at 3 mg/kg, po administered via gavage by HPLC-MS analysis; format: ADME, organism-based, Macaca fascicularis; design: route oral, time infinity, dose 3 mg/kg; conditions: in vivo; procedure, shortened: as §2
# [17] = Oral bioavailability in cynomolgus monkey at 3 mg/kg administered via gavage by HPLC-MS analysis; format: ADME, organism-based, Macaca fascicularis; conditions: in vivo; procedure, shortened: as §2
# [18] = Drug absorption in cynomolgus monkey at 3 mg/kg, po administered via gavage by HPLC-MS analysis; format: ADME, organism-based, Macaca fascicularis; conditions: in vivo, read-out: Drug absorption; procedure, shortened: as §2
# [19] = Drug excretion in bile duct-cannulated Sprague-Dawley rat bile; format: ADME; conditions: in vivo
# [20] = molecular target: Toll-like receptor 3 (Homo sapiens) (UniProt O15455); test: Agonist activity at human TLR3 expressed in HEK293 cells assessed as increase in NF-kappaB activation up to 10 uM incubated for 18 hrs by quanti-blue SEAP reporter gene assay; format: cell-based; conditions: dose microM <=10, time […]
# Chain of Toll-like receptor 3 (Homo sapiens) (O15455 whole entry): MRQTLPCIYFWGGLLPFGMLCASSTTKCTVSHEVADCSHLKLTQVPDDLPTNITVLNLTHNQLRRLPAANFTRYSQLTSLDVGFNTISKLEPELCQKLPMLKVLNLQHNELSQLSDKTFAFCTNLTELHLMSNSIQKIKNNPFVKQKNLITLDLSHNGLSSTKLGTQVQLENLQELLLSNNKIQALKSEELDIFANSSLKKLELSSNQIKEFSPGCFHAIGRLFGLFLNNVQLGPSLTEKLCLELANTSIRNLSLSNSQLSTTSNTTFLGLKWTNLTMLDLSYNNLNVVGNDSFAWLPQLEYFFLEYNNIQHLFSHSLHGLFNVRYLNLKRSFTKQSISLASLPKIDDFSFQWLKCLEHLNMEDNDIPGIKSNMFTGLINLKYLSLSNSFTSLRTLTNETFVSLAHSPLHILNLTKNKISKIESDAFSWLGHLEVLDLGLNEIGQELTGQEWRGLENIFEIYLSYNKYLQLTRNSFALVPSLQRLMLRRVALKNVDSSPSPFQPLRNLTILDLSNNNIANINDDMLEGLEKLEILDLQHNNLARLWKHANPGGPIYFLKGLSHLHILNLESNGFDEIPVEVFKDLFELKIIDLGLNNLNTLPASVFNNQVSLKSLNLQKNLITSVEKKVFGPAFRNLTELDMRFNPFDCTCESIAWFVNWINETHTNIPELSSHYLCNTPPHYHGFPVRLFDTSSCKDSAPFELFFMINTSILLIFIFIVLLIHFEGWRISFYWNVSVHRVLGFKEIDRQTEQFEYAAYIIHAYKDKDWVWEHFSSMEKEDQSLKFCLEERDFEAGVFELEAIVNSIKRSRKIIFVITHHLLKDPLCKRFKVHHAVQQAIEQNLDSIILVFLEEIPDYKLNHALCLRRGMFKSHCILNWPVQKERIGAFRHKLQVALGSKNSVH
# Procedure, shortened: (§3)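 HEK293 cells stably expressing individual human TLRs or other innate immune receptors, used as reporter gene assays. Minimum effective concentration defined as the level giving a 3-fold rise over background.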
# [21] = molecular target: T1, Toll-like receptor 9 (Homo sapiens) (UniProt Q9NR96); test: Agonist activity at human TLR9 expressed in HEK293 cells assessed as increase in NF-kappaB activation up to 10 uM incubated for 18 hrs by quanti-blue SEAP reporter gene assay; format: cell-based; conditions: dose microM <=10, time […]; procedure, shortened: as §3
# T1 sequence (whole entry): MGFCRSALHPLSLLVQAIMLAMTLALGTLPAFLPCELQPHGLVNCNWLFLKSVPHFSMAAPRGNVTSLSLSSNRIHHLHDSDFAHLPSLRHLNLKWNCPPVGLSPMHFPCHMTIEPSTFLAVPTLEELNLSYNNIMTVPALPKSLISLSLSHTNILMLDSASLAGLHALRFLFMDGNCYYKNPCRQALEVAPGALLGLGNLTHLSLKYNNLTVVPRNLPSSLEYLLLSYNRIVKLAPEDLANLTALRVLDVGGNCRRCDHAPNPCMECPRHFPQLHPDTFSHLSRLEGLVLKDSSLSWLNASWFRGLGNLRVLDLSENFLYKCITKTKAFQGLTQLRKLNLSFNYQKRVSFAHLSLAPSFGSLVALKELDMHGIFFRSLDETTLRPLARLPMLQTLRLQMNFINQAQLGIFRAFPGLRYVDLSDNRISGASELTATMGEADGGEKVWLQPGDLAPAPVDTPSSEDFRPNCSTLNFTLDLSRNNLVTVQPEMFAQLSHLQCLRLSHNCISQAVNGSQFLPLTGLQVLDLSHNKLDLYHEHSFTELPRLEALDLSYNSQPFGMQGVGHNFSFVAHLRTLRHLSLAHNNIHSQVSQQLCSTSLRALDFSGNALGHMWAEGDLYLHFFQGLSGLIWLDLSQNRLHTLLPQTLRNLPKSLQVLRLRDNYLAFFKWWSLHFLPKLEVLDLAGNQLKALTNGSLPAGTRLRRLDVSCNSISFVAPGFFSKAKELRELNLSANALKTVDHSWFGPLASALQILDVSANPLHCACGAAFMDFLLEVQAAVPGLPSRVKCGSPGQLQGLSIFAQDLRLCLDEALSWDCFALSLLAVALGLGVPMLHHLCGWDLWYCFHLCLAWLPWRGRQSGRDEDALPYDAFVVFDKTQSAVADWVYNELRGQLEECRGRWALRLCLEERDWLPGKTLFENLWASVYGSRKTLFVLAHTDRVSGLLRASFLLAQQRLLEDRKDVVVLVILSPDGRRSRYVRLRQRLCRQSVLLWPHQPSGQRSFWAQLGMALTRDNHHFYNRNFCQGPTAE
# [22] = Immunomodulatory activity in human primary hepatocytes infected with HBV assessed as stimulation of CD8+T cell response to virus by measuring decrease in HBsAg production treated with media from PBMC stimulated with 10 nM compound for 10 days relative to control; format: functional; design: scale not given: the % may be the effect or the level left; conditions: time 10 day
# [23] = system: Hepatitis B virus; test: Antiviral activity against HBV infected in human primary hepatocytes; format: functional, organism-based; conditions: Primary hepatocyte
# [24] = system: PBMC; test: Immunomodulatory activity in human primary hepatocytes infected with HBV assessed as stimulation of CD8+T cell response to virus by measuring degradation of cccDNA treated with media from PBMC stimulated with 10 nM compound for 10 days; format: functional, cell-based; conditions: time 10.0 day
# [25] = system: Probable ATP-dependent RNA helicase DDX58 (Homo sapiens); test: Agonist activity at human RIG1 expressed in HEK293 cells assessed as induction of IFN-inducible ISG54 promoter activity up to 10 uM after overnight incubation by secreted lucia luciferase reporter gene assay; conditions: dose microM <=10
structure (smiles),measurement,setting,value
CCCC[C@](C)(CO)Nc1nc(N)nc2cc(F)cnc12 [SELGANTOLIMOD],pKa,[1],6.3
same,CC50,[2],17 µM
same,Activity,[3],>50%
same,CLhep predicted at 2 µM,[4],25 mL/min/kg
same,CLhep predicted at 2 µM,[5],16.7 mL/min/kg
same,Drug metabolism,[6],Metabolite_Notdetected
same,Drug metabolism,[7],Metabolite_Detected
same,Vd,[8],1.1 L/kg
same,AUC(0-inf),[9],0.827 µM·h
same,bioavailability,[10],8.8%
same,clearance,[11],20 mL/min/kg
same,Vd,[12],1.01 L/kg
same,AUC(0-inf),[13],0.0118 µM·h
same,Vd,[14],2.1 L/kg
same,half-life,[15],40.2 min
same,AUC(0-inf),[16],0.0047 µM·h
same,bioavailability,[17],0.3%
same,Fa,[18],100%
same,Drug excretion,[19],Active
same,Activity,[20],inactive
same,Activity,[21],inactive
same,Activity,[22],>50%
same,Activity,[23],inactive
same,Activity,[24],inactive
same,Activity,[25],inactive
